Assay results taken from ChEMBL document CHEMBL1128232, “Synthesis of novel thiol-containing citric acid analogues. Kinetic evaluation of these and other potential active-site-directed and mechanism-based inhibitors of ATP citrate lyase” (J Med Chem, 1995).

How the values were obtained:
ATP-citrate synthase [1] = target: T1, ATP-citrate synthase (Rattus norvegicus, UniProt P16638); test: Reversible binding potential for rat ATP-Citrate Lyase as carbon-carbon bond cleavage activity in citrate substrate
T1 sequence (P16638 whole entry): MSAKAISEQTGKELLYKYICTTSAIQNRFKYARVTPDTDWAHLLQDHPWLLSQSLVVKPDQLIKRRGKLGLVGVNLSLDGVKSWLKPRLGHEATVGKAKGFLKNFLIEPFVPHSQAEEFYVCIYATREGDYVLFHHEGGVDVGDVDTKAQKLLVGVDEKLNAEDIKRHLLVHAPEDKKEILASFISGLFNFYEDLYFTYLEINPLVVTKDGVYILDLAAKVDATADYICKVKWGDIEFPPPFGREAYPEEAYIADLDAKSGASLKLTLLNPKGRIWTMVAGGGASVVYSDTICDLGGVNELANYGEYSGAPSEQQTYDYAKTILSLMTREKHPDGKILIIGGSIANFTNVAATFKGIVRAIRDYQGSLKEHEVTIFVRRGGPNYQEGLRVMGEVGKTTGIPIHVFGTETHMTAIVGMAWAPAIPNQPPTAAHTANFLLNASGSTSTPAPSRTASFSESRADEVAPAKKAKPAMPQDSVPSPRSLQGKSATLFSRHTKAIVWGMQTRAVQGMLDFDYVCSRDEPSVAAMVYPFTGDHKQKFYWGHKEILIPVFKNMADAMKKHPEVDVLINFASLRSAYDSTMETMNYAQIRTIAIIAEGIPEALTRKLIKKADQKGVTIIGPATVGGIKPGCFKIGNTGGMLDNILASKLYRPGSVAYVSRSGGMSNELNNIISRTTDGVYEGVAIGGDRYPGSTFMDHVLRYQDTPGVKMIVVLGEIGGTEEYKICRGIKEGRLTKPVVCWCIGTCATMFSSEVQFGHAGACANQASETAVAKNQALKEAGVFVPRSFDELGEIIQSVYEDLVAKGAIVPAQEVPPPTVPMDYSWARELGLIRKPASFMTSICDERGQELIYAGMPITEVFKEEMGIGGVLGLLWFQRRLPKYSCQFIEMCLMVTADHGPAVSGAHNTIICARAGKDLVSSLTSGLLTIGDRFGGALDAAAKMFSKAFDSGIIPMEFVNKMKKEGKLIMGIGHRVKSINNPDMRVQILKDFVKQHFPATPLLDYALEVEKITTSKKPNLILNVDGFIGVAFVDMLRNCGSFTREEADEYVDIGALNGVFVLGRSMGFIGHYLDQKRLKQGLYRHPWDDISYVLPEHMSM
Summary of the method: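 Purified rat liver enzyme; carbon–carbon cleavage activity measured at 1.0 mM citrate (equal to Km). Ki derived by fitting rate data to the competitive inhibition equation, which reduces under these conditions to V = Vmax/(2 + [I]/Ki).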

ATP-citrate synthase [2] = target: T1, ATP-citrate synthase; test: Irreversible inactivation was evaluated against rat ATP-Citrate Lyase; nd= Time dependent inactivation was not detectable above thermal decay rate of 5.0 x10E-3 1/h at 2 mM inhibitor at […]; not detectable
Summary of the method: (§1)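 Rat liver ATP citrate lyase (purified) incubated with 2 mM inhibitor at 25 °C in Tris-HCl pH 8.0; aliquots withdrawn over 48 h and placed directly into assay cocktail with saturating substrate. Remaining activity read as carbon–carbon cleavage of citrate to detect time-dependent inactivation.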

ATP-citrate synthase [3] = target: T1, ATP-citrate synthase; test: Irreversible inactivation of rat ATP-Citrate Lyase; nd=not detectable; summary of the method: as §1

SMILES | Ki (ATP-citrate synthase [1]) | Ki (ATP-citrate synthase [2]) | Ki (ATP-citrate synthase [3])
O=C(O)C[C@@](O)(C(=O)O)[C@H](O)C(=O)O | 0.15 µM | Not detectable | 
O=C(O)C[C@@](O)(C(=O)O)[C@H](S)C(=O)O | 58 µM |  | Not detectable
O=C(O)C[C@]1(C(=O)O)O[C@H]1C(=O)O | 18 µM |  | Not detectable
O=C(O)C[C@@](O)(C(=O)O)[C@@H](S)C(=O)O | 150 µM |  | Not detectable
O=C(O)C[C@]1(C(=O)O)O[C@@H]1C(=O)O | 400 µM |  | Not detectable
O=C(O)CC(S)(CC(=O)O)C(=O)O | 295 µM |  | Not detectable
O=C1C[C@@](C(=O)O)([C@@H](Cl)C(=O)O)O1 | 340 µM |  | Not detectable
O=C(O)C[C@@](O)(C(=O)O)[C@@H](Cl)C(=O)O | 29 µM |  | Not detectable
O=C(O)/C=C(/CC(=O)O)C(=O)O | > 1000 µM |  | Not detectable
CSSC(CC(=O)O)(CC(=O)O)C(=O)O | 480 µM |  | Not detectable
CSS[C@H](C(=O)O)[C@@](O)(CC(=O)O)C(=O)O | 34 µM |  | Not detectable
O=C(O)/C=C(\CC(=O)O)C(=O)O [ACONITIC ACID] | > 1000 µM |  | Not detectable
C=C(CC(=O)O)C(=O)O [ITACONATE] | > 1000 µM |  | Not detectable
